Reference: PubChem BioAssay AID588627 (Johns Hopkins Ion Channel Center, 2011)
Out of some 310,000 compounds screened, about 1,400 (0.45%) were called active.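 The calls were made as follows: active = calcium response B-score plate-corrected fluorescence ratio at least 3 library SD, with starting fluorescence B-score inside 5 SD; inactive = the rest.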 Many of the other results were omitted from the sample, so actives are more common in it than they were.

What follows are compounds tested against Mas-related G-protein coupled receptor member X1 (Homo sapiens) (UniProt Q96LB2) (assay: agonists of human MrgX1 receptor, primary screen, HEK293 cells, Fluo-4 calcium flux (AID 588627;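 as to B-score: B-score of the peak-minus-trough calcium fluorescence change over baseline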)). Conditions: Fluo-4 calcium fluorescence, agonist mode, at 10 µM; hits give high values.
Mas-related G-protein coupled receptor member X1 (Homo sapiens), sequence (Q96LB2 whole entry, looked up): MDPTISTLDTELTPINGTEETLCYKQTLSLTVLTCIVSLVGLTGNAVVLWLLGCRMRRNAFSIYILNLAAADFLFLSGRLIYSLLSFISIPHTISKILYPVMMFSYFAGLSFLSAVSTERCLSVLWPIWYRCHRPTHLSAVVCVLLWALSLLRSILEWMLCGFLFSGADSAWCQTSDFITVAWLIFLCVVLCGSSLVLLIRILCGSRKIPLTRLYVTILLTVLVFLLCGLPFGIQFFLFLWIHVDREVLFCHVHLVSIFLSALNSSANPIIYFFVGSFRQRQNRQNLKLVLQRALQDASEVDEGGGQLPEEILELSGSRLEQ
Method in brief: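 Material: HEK293 cells stably expressing human MrgX1 receptor | Quantity: 15,000 cells per well | Times: Cells plated overnight, dye loaded 0.5 h 37 °C, 0.5 h room temperature | Measured by: Kinetic Fluo-4 NW fluorescence of intracellular calcium | Control set: Positive and negative controls per plate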

Row | SMILES | B-score
1 | CCOc1ccc(NC(=O)c2ccc(NC(=O)CN3C(=O)C(=O)N(CC(C)C)C3=O)cc2)cc1 | inactive
2 | COc1ccc(/C=C(\NC(=O)c2ccccc2)C(=O)NCCN2CCOCC2)cc1OC | inactive
3 | CS(=O)(=O)N1CCc2cc(C(=O)Nc3ccccc3Br)ccc21 | inactive
4 | O=C(COC(=O)c1ccc(O)cc1)Nc1nccs1 | inactive
5 | Cn1c2ccccc2c(=O)c2c(=O)n(Cc3ccco3)c(COc3ccccc3)nc21 | inactive
6 | CC(=O)c1c(O)cc2n(c1=O)-c1ccc(Cl)cc1C2(C)C | inactive
7 | C=CCN1CN(S(=O)(=O)c2ccc(OC)cc2)c2nc3ccccc3nc21 | inactive
8 | COc1ccccc1NC(=O)C1=C(C)Nc2nnnn2C1c1cccc(Br)c1 (stereo not drawn) | inactive
9 | COc1ccc(-c2ccnc(SCC(=O)N3CCOCC3)n2)cc1 | inactive
10 | COC1=C/C(=C/c2c(N)n3nc(CC(=O)N4CCOCC4)sc3nc2=O)C=CC1=O | 34.8 (active)
11 | O=C(COC(=O)CNS(=O)(=O)c1ccccc1)NC12CC3CC(CC(C3)C1)C2 | inactive
12 | CC(=O)OC(C)C[N+](C)(C)C (stereo not drawn) | 119 (active)
13 | O=C(CSC1=NS(=O)(=O)c2cc(F)ccc2N1)Nc1ccccc1F | inactive
14 | O=C1C(=O)N(CC2COc3ccccc3O2)c2ccccc21 (stereo not drawn) | 56 (active)
15 | Cc1ccc(N=C2SCCCN2C(=O)c2cccc(N3C(=O)CCC3=O)c2)cc1Cl | inactive
16 | COc1ccc(CNc2ccc3c(c2)CCC3)cc1OC | inactive
17 | O=C(NCCCN1CCN(c2ccc(F)cc2)CC1)Nc1ccc([N+](=O)[O-])cc1 | inactive
18 | CCCCN(C(=O)CCNC(=O)NC12CC3CC(CC(C3)C1)C2)c1c(N)n(CCCC)c(=O)[nH]c1=O | inactive
19 | O=C(Nc1cccc(F)c1)c1coc(=O)c(Br)c1 | inactive
20 | Cc1cccc(-c2nc(Nc3ccc(O)cc3)c3ccccc3n2)c1 | inactive
21 | O=C(NCC(=O)N1CCCC(C(F)(F)F)C1)c1ccccc1F (stereo not drawn) | inactive
22 | Cc1onc(-c2c(Cl)cccc2Cl)c1C(=O)NNC(=O)c1c(-c2c(Cl)cccc2Cl)noc1C | inactive

Row | SMILES | B-score
23 | COc1cccc(-c2ccc(SCC(=O)N3CCN(c4ccccc4)CC3)nn2)c1 | inactive
24 | CCCOc1ccc(Cn2ccnc2)cc1[N+](=O)[O-] | inactive
25 | CCCCn1c(N)c(N(CCOC)C(=O)c2cccc(S(=O)(=O)N3CCCCC3)c2)c(=O)[nH]c1=O | inactive
26 | CC(C)COC(=O)c1ccc(NC(=O)C2C3C=CC(C3)C2C(=O)O)cc1 (stereo not drawn) | inactive
27 | C#CCOCCOCCOCCNc1nc(N2CCN(C(=O)CCCCCCCCCCNC(=O)Cn3cc(CCCCCN)nn3)CC2)nc(N2CCN(C(=O)CCCCCCCCCCNC(=O)[C@H](CO)n3cc(CCCSC)nn3)CC2)n1 | inactive
28 | CCn1c(SCC(=O)Nc2ccc(C)cc2)nc2nc3c(cc2c1=O)CCCC3 | inactive
29 | CC1CN(C(=O)COC(=O)c2cccc(NS(=O)(=O)c3ccccc3)c2)CC(C)O1 (stereo not drawn) | inactive
30 | COc1ccc2c(c1)OC(O)(C(F)(F)C(F)F)CC2=O (stereo not drawn) | 79.7 (active)
31 | COc1cc(CO)ccc1OCC(=O)Nc1cccc2ccccc12 | inactive
32 | FC(F)(F)C1CCCN(c2nsc3ccccc23)C1 (stereo not drawn) | 30.1 (active)
33 | O=C1Nc2cc(C(=O)N3CCN(c4ccc(F)cc4)CC3)ccc2NC1CSCc1cccc(F)c1 (stereo not drawn) | 28.7 (active)
34 | Nc1ccccc1SC(C[N+](=O)[O-])c1ccccc1 (stereo not drawn) | 28.1 (active)
35 | CC1CCCCC1NC(=O)CN1CCC(O)(c2ccc3c(c2)OCO3)CC1 (stereo not drawn) | inactive
36 | CCCCN1C(=O)/C(=C2/Sc3ccc(Cl)cc3N2CC)SC1=S | 34.9 (active)
37 | COc1ccc(OC)c(C(=O)c2ccc(Cl)cc2)c1 | 29.4 (active)
38 | NS(=O)(=O)c1ccc(NC(=O)COC(=O)C2(c3ccc(F)cc3)CCCC2)cc1 | inactive
39 | COc1ccc(OC)c(NC(=O)c2ccc3c(c2)C(=O)N(c2ccc(OC(C)=O)cc2)C3=O)c1 | inactive
40 | CN1CCN(/N=C/c2ccc(C#N)cc2)CC1 | inactive
41 | CCCc1ccc(OCC(=O)NNC(=S)NC(=O)c2ccco2)cc1 | inactive
42 | Cc1ccnc(-n2sc3ccccc3c2=O)n1 | 37 (active)
43 | CCC1(c2ccccc2)NC(=O)N(CC(=O)c2ccc3c(c2)OCO3)C1=O (stereo not drawn) | inactive
44 | Cc1sc2ncn(CC(=O)NCCN(C)C)c(=O)c2c1S(=O)(=O)N1CCC(C)CC1 | inactive

Row | SMILES | B-score
45 | COc1cc(/C=C(\C#N)c2nc3c(s2)CC(C)CC3)ccc1O (stereo not drawn) | inactive
46 | COc1ccc(C(C[N+](=O)[O-])n2nc(C)cc2C)cc1 (stereo not drawn) | 46.1 (active)
47 | CCCCN(C)CCCNC(=O)c1cc(-c2cccs2)nc2ccccc12 | inactive
48 | O=C(CN1C(=O)C2C3C=CC(C3)C2C1=O)NCC1COc2ccccc2O1 (stereo not drawn) | inactive
49 | COc1ccc(NC(=O)CC2C(=O)NC3CCCCC3N2C(=O)c2ccc(F)cc2)cc1 (stereo not drawn) | inactive
50 | CCOC(=O)CCc1c(C)c(C#N)c2[nH]c3ccccc3n2c1=O | inactive
51 | Cc1ccc(CNC(=O)c2c(-c3ccccc3)noc2C)cc1 | inactive
52 | C/C(=N\Nc1cccc(C(=O)O)c1)c1ccc2c(c1)Nc1ccccc1S2 | inactive
53 | COc1ccc(C)cc1N(CC(=O)N1CCCC1)S(=O)(=O)c1ccccc1 | inactive
54 | Cc1nc2sc(C(=O)c3ccccc3)c(N)c2c2c1CCCC2 | inactive
55 | O=C(Nc1nnc(-c2ccccc2)o1)c1cc(-c2cccs2)nc2ccccc12 | 26.9 (active)
56 | C[n+]1ccc(/C=C/c2c[nH]c3ccccc23)cc1 | inactive
57 | CCOc1ccc(S(=O)(=O)N2CCC(C(=O)OCc3ccc(OC)cc3)CC2)cc1 | inactive
58 | COc1cc(/C=C(\C#N)c2nc3ccccc3[nH]2)ccc1O | 58.8 (active)
59 | COc1ccc(S(=O)(=O)N2CCN(c3ncnc4c(-c5ccccc5)nsc34)CC2)cc1 | inactive
60 | C=CCC1=C/C(=C\c2c(N)n3nc(CC(=O)N4CCOCC4)sc3nc2=O)C=C(OC)C1=O | inactive
61 | CN(Cc1nc2ccccc2c(=O)[nH]1)Cc1cc(=O)oc2ccc3ccccc3c12 | inactive
62 | C#CCOc1ccc(/C=C2/C(=O)NN(c3ccccc3)C2=O)cc1OC | inactive
63 | CCc1noc(C)c1C(=O)NNC(=O)c1ccc(F)cc1 | inactive
64 | CN(C)c1ccc(/C=C2\NC(=S)N(Cc3ccccc3)C2=O)cc1 | 49.1 (active)
65 | CCOC(=O)/C=c1\s/c(=C\c2ccc(C#N)cc2)c(=O)n1CC(=O)Nc1cccc(C)c1C | inactive
66 | CCOc1ccc(C(c2c(C)[nH][nH]c2=O)c2c(C)[nH][nH]c2=O)cc1OCC | inactive

Row | SMILES | B-score
67 | COC(=O)c1ccccc1Oc1c(F)c(F)nc(N2CCOCC2)c1F | inactive
68 | Cc1ccc(CSCC2Nc3ccc(C(=O)N4CCN(c5ccc(F)cc5)CC4)cc3NC2=O)cc1 (stereo not drawn) | inactive
69 | O=[N+]([O-])c1ccc(F)cc1Oc1nc(-c2cccnc2)nc2ccccc12 | inactive
70 | CCCOc1ccc(C2c3c(oc4cc(C)c(C)cc4c3=O)C(=O)N2CCCN2CCOCC2)cc1 (stereo not drawn) | inactive
71 | CNC(=S)N1CCC(NC(=O)C(Cc2ccc(F)cc2)NC(C)=O)CC1 (stereo not drawn) | inactive
72 | O=C(N/N=C/c1cc(Cl)cc([N+](=O)[O-])c1O)C(O)(c1ccccc1)c1ccccc1 | 36.2 (active)
73 | Cc1cccc(-c2nc3ccccc3c(=O)n2NC(=O)Cc2ccc(Cl)cc2)c1 | inactive
74 | NC(=O)C1CCN(C(=O)CC2C(=O)NCCN2Cc2cccc(Oc3ccccc3)c2)CC1 (stereo not drawn) | inactive
75 | CC(C)Oc1ccc(CCC(=O)NNC(=S)NCc2ccccc2)cc1 | inactive
76 | O=C(CC(O)(C(F)(F)F)C(F)(F)F)Nc1ccc(Cl)c(Cl)c1 | 38.4 (active)
77 | Cc1cc(O)c(C2(O)C(=O)Nc3ccccc32)cc1C (stereo not drawn) | inactive
78 | CCOc1c(Nc2cccc(Cl)c2)c(=O)c1=O | inactive
79 | CCCC1OC23CCCCC2C(C#N)(C#N)C1(C#N)C(=N)O3 (stereo not drawn) | inactive
80 | c1ccc2c(CSCc3nc4ccccc4[nH]3)cccc2c1 | inactive
81 | CCCCN1C(=O)/C(=C2/C=CC=CN2C)SC1=S | inactive
82 | CN(C)c1ccc(CNC(=O)CN2C(=O)COc3ccc(S(=O)(=O)N4CCCC4)cc32)cc1 | inactive
83 | CCCCc1nc(SCC(=O)Nc2nnc(C(C)C)s2)n[nH]1 | inactive
84 | COCCNC(=O)C(c1ccc(O)cc1)N(C(=O)CCC(=O)Nc1nccs1)c1ccc(C)cc1 (stereo not drawn) | inactive
85 | Cc1cc(C)cc(C(=O)NC(=S)Nc2ccc3[nH]c(=O)[nH]c3c2)c1 | inactive
86 | C/C=C/c1ccc(OCC(=O)OCC(=O)Nc2c(C)nn(-c3ccccc3)c2C)c(OC)c1 | inactive
87 | Cc1onc(-c2ccccc2)c1C(=O)Nc1ccccc1C#N | inactive
88 | CC(C)C(=O)NCC(c1cccs1)S(=O)(=O)c1ccc(F)cc1 (stereo not drawn) | inactive

Row | SMILES | B-score
89 | COc1ccc(C(=O)NC(=S)NC2CCCCC2)cc1 | inactive
90 | CN(c1cccc(NC(=O)Nc2ccc(Cl)cc2)c1)S(C)(=O)=O | inactive
91 | S=C1Nc2cc(Cl)ccc2Sc2ccccc21 | inactive
92 | CCCCOc1ccc(CSC(=N)N)cc1[N+](=O)[O-] | 42.7 (active)
93 | CCN(CC)C(=O)CSC(Nc1cccc(F)c1)=C(C#N)C#N | 39.4 (active)
94 | CCN(CC)C(=O)C1CCC(C)(C(=O)O)C1(C)C (stereo not drawn) | inactive
95 | O=C(CSc1nnc(-c2c[nH]c3ccccc23)n1-c1ccc(F)cc1)NCc1ccco1 | inactive
96 | Cc1c2cnn(CC(=O)NCCCN3CC(C)CC(C)C3)c(=O)c2c(C)n1Cc1ccc(Cl)cc1 (stereo not drawn) | inactive
97 | CCCc1nc(N2CCN(C)CC2)c2sc(=S)n(-c3ccccc3)c2n1 | inactive
98 | CC(C)N(c1ccccc1)c1ncnc(NCCC(=O)O)c1[N+](=O)[O-] | inactive
99 | Cc1ccnc(SCC(N)=O)n1 | inactive
100 | NC(N)=N/N=C/c1ccc(Cl)c([N+](=O)[O-])c1 | 28.4 (active)
101 | Cc1cc(C)cc(NC(=O)c2cccc(NC(=O)C3C4CC5OC(=O)C3C5C4)c2)c1 (stereo not drawn) | inactive
102 | O=c1nc2s/c(=C\c3ccco3)c(=O)n2nc1Cc1ccccc1 | inactive
103 | CNCC(O)c1ccc(O)c(O)c1 (stereo not drawn) | 46.8 (active)
104 | CC(=O)Nc1ccc(NC(=O)CS(=O)(=O)c2cn(CC(=O)N3CCCCC3)c3ccccc23)cc1 | inactive
105 | COc1ccc(Cl)cc1C(=O)NNC(=S)NC1CCCC1 | inactive
106 | COC(=O)C1=C(C(=O)c2ccc(C)cc2)C(c2ccccc2)n2nnnc2N1 (stereo not drawn) | inactive
107 | CC1=NN(c2ccccc2)C(=O)C1C(=O)c1ccc([N+](=O)[O-])cc1 (stereo not drawn) | inactive
108 | O=C1/C(=C/c2ccc(F)cc2)SC(=S)N1NS(=O)(=O)c1ccccc1 | 27.7 (active)
